Results: publication PMC8926318 (Iranian Journal of Biotechnology, 2021)

How the values were obtained:
human colorectal cells = conditions: cited from earlier work
human fibrosarcoma cells = conditions: by inducing apoptosis; cited from earlier work
[1] = system: HepG2 (human liver cancer cell line); assay: MTT cell viability assay, HepG2; type: cell-based; conditions: HepG2 cells, 48 h, only at the highest concentration (1000 µM); for inhibitory activity compared with ciprofloxacin (in words): Fig. 3; for viability inhibition compared with the triazole compound (in words): Fig. 5
Outline: (§1)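 Cells kept in RPMI1640 with 10% FBS, penicillin and streptomycin (100 µg.mL-1 each) at 37 °C, 5% CO2. Plated at 10⁴ cells/well for 24 h, then given test compound at 10, 100 or 1000 µM for 48 h. MTT (5 mg.mL-1 in PBS) added for 4 h at 37 °C. Formazan dissolved in DMSO for 20 min, read at 570 nm. At least triplicate; one-way ANOVA with Tukey post hoc.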

[2] = system: LNCaP (human prostatic carcinoma cell line); assay: MTT cell viability assay, LNCaP; type: cell-based; conditions: LNCaP cells, 48 h, 1000 µM, p<0.01
Outline: as §1

| Substance | inhibitory activity compared with ciprofloxacin (in words) [1] | viability inhibition compared with the triazole compound (in words) [1] | other results |
| --- | --- | --- | --- |
| LSGNK [C1] | – | – | anti-proliferative activity (in words) (human colorectal cells): anti-proliferative agent |
| YIGSR [C2] | – | – | effect on tumor growth and metastasis (in words) (human fibrosarcoma cells): inhibitory effect on tumor growth and metastasis |
| ciprofloxacin-LSGNK [Cipro-C1] | more inhibitory activity | – | – |
| ciprofloxacin-YIGSR [Cipro-C2] | more inhibitory activity | – | – |
| triazole-LSGNK [triazole-C1] | – | noticeable viable inhibition | – |
| triazole-YIGSR [triazole-C2] | – | noticeable viable inhibition | toxicity compared with unconjugated congener (in words) [2]: more significant |
